From ChEMBL document CHEMBL3286252, “Synthesis, biological evaluation and structure-activity relationship of new GABA uptake inhibitors, derivatives of 4-aminobutanamides” (Eur J Med Chem, 2014) come the findings set out here.

As usually defined, the inhibition in vivo is the relative decrease from the control value, in per cent. Broadly, the IC50 is the concentration at which inhibition is half-maximal.

The subject of data set [1] is Mus musculus. The data set is described as follows: Antidepressant-like activity in albino Swiss (CD-1) mouse assessed as reduction in immobility time at 15 mg/kg, ip by forced swim test. It counts as functional. To be noted: route intraperitoneal. Summed up: (§1)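 Compound or vehicle was given i.p. 60 min before the test. Each mouse was placed for 6 min in a glass cylinder (25 cm high, 10 cm diameter) holding 10 cm of water at 23–25 C. Immobility, meaning passive floating, was timed over the final 4 min. 7–8 mice per group; ANOVA with Dunnett's test.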

A further data set addresses T1, GABA transporter 4 (Mus musculus, UniProt P31650).
T1 sequence (P31650 whole entry): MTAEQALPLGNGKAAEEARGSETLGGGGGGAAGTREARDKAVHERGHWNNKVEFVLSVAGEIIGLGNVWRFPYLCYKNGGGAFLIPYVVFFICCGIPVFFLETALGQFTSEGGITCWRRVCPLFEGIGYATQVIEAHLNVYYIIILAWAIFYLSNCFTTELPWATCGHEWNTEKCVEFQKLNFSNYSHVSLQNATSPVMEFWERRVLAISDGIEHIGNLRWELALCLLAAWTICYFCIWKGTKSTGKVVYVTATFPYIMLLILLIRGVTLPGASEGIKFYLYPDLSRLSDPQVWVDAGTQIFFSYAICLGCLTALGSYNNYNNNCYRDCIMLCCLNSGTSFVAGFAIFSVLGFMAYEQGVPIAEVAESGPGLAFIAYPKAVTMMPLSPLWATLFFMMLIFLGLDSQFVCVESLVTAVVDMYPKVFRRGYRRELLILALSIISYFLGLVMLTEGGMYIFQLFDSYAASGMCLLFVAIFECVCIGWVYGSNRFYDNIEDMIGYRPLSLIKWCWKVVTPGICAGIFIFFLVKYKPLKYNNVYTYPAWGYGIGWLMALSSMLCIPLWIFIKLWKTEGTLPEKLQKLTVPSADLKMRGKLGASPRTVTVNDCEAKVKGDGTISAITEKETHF
The data set is described as follows: Inhibition of mouse GAT4 expressed in HEK293 cells assessed as decrease in [3H]GABA uptake. The data set is classed as cell-based.

Data set [2] concerns Mus musculus. In words: Anticonvulsant activity against pentylenetetrazole-induced seizure in albino Swiss (CD-1) mouse assessed as decrease in seizure episodes at 30 mg/kg, ip administered 60 mins prior to PTZ challenge. The data set is classed as functional. To be noted: route intraperitoneal. The procedure, abridged:
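Male CD-1 mice (18–22 g) given compound or vehicle i.p. 60 min before PTZ 100 mg/kg s.c. Each mouse was then caged alone and watched for 30 min for clonic seizures, meaning whole-body clonus lasting >3 s with loss of righting reflex. Recorded: latency to first clonus, number of seizure episodes, and deaths within 30 min. Analysis: ANOVA/Dunnett or t-test; mortality by Fisher's exact test; 7–10 mice per group.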

The subject of data set [3] is Mus musculus. In words: Toxicity in albino Swiss (CD-1) mouse assessed as decrease in locomotor activity at 30 mg/kg, ip after 60 mins. The data set is classed as organism-based. The arrangement: dose 30 mg/kg, route intraperitoneal. As to conditions: in vivo, 1 h. Summed up:
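Mice were pretreated i.p. with 30 mg/kg or vehicle (1% Tween 80) 60 min before testing. Each was placed alone in an IR-beam activity cage (40×40×31 cm) in a sound-attenuated room. Beam interruptions were counted over 30 min in five 6-min intervals. Analysis: repeated-measures ANOVA with Bonferroni.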

The target of data set [4] is Sodium- and chloride-dependent GABA transporter 1 (Mus musculus, UniProt P31648). In words: Inhibition of mouse GAT1 expressed in HEK293 cells assessed as decrease in [3H]GABA uptake. It counts as cell-based.
Another data set addresses T2, GABA transporter 3 (Mus musculus, UniProt P31649).
T2 sequence (P31649 whole entry): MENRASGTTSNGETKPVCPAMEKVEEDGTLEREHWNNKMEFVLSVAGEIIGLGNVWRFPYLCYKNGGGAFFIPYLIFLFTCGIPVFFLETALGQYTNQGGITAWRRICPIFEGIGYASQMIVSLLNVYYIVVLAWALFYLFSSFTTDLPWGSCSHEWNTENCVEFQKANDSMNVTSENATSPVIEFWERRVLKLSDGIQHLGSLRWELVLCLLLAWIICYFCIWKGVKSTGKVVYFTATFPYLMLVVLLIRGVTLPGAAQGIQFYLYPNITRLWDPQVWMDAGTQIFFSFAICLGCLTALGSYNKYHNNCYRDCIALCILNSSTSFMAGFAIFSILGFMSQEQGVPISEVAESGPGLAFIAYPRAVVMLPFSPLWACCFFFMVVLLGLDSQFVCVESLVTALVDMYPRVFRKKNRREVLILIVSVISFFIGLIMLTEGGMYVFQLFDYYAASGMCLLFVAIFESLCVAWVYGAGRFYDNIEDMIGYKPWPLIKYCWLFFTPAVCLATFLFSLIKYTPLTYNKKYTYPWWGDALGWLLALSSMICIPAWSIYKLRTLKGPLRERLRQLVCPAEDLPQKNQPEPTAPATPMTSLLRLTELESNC
The data set is described as follows: Inhibition of mouse GAT3 expressed in HEK293 cells assessed as decrease in [3H]GABA uptake. The data set is classed as cell-based.

For the next data set, the target named is T3, GABA transporter 2 (Mus musculus, UniProt P31651).
T3 sequence (P31651 whole entry): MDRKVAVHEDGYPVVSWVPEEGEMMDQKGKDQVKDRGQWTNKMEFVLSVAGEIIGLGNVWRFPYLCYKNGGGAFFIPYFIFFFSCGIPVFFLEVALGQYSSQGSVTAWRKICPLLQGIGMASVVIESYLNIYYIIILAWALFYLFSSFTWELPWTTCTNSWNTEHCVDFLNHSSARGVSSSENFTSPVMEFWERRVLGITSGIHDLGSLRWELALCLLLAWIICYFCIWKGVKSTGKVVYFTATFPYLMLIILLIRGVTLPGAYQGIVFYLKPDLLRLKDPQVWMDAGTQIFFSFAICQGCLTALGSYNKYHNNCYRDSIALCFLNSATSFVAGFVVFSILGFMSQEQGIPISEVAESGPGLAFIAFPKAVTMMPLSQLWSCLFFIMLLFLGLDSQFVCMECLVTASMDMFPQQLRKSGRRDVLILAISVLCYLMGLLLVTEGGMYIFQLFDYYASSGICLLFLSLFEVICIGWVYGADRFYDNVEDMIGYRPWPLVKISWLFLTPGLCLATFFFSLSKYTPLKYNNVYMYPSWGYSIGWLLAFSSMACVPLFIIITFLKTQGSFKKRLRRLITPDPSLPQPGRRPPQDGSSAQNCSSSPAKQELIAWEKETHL
The data set is described as follows: Inhibition of mouse GAT2 expressed in HEK293 cells assessed as decrease in [3H]GABA uptake. The data set is classed as cell-based.

Data set [5] concerns Mus musculus. The data set is described as follows: Antidepressant-like activity in albino Swiss (CD-1) mouse assessed as reduction in immobility time at 30 mg/kg, ip by forced swim test. The data set is classed as functional. To be noted: route intraperitoneal. The procedure, abridged: as §1
A short description of data set [6]: Retardation factor of the compound using 25%NH3/MeOH/DCM/PE at ratio of 45:225:600:90 as solvent system by thin layer chromatography. The data set is classed as physicochemical.
The subject of data set [7] is Mus musculus. The data set is described as follows: Toxicity in albino Swiss (CD-1) mouse assessed as motor impairment at 30 to 100 mg/kg, ip measured after 60 mins by rotarod test. It counts as organism-based. The arrangement: dose 30-100 mg/kg, route intraperitoneal. As to conditions: in vivo, 1 h. Summed up:
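Mice were trained for 3 days at 18 rpm on a rod of 2 cm diameter. At least 24 h after the last training, they were given 30 or 100 mg/kg or vehicle (1% Tween 80) i.p. 60 min before testing at 6, 18, then 24 rpm. Impairment was defined as failing to stay on the rod for 1 min; mean time on the rod was recorded.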
A general note: Falling from the rotarod earlier than controls is read as motor impairment.

For the molecule `NCCC(C(=O)NCc1ccc(Cl)cc1)N1CCN(C(c2ccccc2)c2ccccc2)CC1` (stereo not given), the inhibition in vivo at 15 mg/kg in the data set with Mus musculus [1] is 3.8%. The IC50 was 12 µM at GABA transporter 4, 25.7 µM in data set [4], 10.7 µM on GABA transporter 3 and 20.9 µM at GABA transporter 2. The inhibition in vivo at 30 mg/kg in the data set with Mus musculus [2] was determined as 83%; in the data set on Mus musculus [5], 28.9%. Also, the Activity entry is reported as “Toxic” in the data set with Mus musculus [3] and “Non-toxic” with Mus musculus [7]. Also, in data set [6], the Rf is given as 0.14.

Regarding `NCCC(C(=O)NCc1ccccc1Cl)N1CCN(C(c2ccccc2)c2ccccc2)CC1` (stereo not given), the inhibition in vivo at 15 mg/kg with Mus musculus [1] stood at 26%. The IC50 was 15.1 µM at GABA transporter 4, 20.9 µM in data set [4], 10.5 µM at GABA transporter 3 and 21.9 µM on GABA transporter 2. Moreover, the inhibition in vivo at 30 mg/kg with Mus musculus [2] was found to be 37%; in the data set with Mus musculus [5], 38.5%. The Activity result in the data set with Mus musculus [3] and with Mus musculus [7] was “Non-toxic” each time. Also, the Rf in data set [6] came out at 0.18.
